Measurements reported in ChEMBL document CHEMBL4304834, “3-Amino-chromanes and Tetrahydroquinolines as Selective 5-HT2B, 5-HT7, or σ1 Receptor Ligands” (ACS Med Chem Lett, 2019).
Calls of active or inactive are those of the source. The rule behind the calls is not given here.

Key:
[1] = molecular target: Alpha-2A adrenergic receptor (Homo sapiens) (UniProt P08913); assay: Displacement of [3H]-Rauwolscine from human recombinant adrenergic Alpha2A receptor expressed in stable MDCK cells at 10 uM after 90 mins by microbeta scintillation counting method relative to control; assay type: cell-based
Alpha-2A adrenergic receptor (Homo sapiens), sequence (P08913 whole entry): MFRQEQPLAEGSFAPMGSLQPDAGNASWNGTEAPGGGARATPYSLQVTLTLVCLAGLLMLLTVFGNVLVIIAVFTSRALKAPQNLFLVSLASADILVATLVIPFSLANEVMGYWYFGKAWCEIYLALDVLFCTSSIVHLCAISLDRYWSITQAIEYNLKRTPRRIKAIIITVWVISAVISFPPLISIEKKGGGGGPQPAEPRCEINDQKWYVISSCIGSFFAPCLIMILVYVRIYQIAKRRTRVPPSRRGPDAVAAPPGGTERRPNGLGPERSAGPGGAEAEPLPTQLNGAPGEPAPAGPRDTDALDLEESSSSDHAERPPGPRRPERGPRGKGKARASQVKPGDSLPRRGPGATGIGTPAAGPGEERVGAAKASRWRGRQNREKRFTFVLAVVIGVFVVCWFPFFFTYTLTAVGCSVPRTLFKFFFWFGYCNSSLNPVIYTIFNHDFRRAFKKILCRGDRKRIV

Rattus norvegicus = organism: Rattus norvegicus; assay: Displacement of [3H]-Flunitrazepam from BZP receptor in rat brain at 10 uM after 90 mins by microbeta scintillation counting method; assay type: tissue-based
Outline: (§1)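 Radioligand binding run by the NIMH Psychoactive Drug Screening Program. […] Otherwise Ki comes from sigmoidal curve fits of triplicate measurements in a single experiment, or is averaged over repeated experiments each run in triplicate.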

[2] = molecular target: 5-hydroxytryptamine receptor 5A (Homo sapiens, UniProt P47898); assay: Displacement of [3H]-LSD from human recombinant 5-HT5A receptor expressed in Flp-In CHO cells at 10 uM after 90 mins by microbeta scintillation counting method relative to control; assay type: cell-based; outline: as §1
5-hydroxytryptamine receptor 5A, sequence (P47898 whole entry): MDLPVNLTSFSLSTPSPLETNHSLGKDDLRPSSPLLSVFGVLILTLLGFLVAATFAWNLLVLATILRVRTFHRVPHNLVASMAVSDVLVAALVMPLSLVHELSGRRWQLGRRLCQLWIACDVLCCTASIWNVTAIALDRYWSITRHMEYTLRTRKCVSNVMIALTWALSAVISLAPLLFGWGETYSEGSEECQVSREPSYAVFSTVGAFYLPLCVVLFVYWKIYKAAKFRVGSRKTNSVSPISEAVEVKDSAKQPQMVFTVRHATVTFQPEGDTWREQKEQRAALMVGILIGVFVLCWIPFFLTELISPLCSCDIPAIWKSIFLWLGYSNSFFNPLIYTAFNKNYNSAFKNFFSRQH

Homo sapiens [3] = organism: Homo sapiens; assay: Selectivity index, ratio of Ki for human recombinant MOR receptor to Ki for human recombinant sigma1 receptor
Outline: (§2)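 Both Ki values in each ratio come from NIMH Psychoactive Drug Screening Program radioligand binding. […] Other targets were given full binding curves, measured in triplicate, and Ki was taken from a sigmoidal curve fit. Some values were repeated in duplicate or triplicate independent experiments.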

Homo sapiens [4] = organism: Homo sapiens; assay: Selectivity index, ratio of Ki for human recombinant dopamine D4 receptor to Ki for human recombinant sigma1 receptor; outline: as §2
Homo sapiens [5] = organism: Homo sapiens; assay: Selectivity index, ratio of Ki for human recombinant DAT receptor to Ki for human recombinant sigma1 receptor
Homo sapiens [6] = organism: Homo sapiens; assay: Selectivity index, ratio of Ki for human recombinant dopamine D5 receptor to Ki for human recombinant sigma1 receptor; outline: as §2
[7] = molecular target: Sodium-dependent noradrenaline transporter (Homo sapiens, UniProt P23975); assay: Displacement of [3H]-Nisoxetine from human recombinant NET receptor expressed in stable HEK cells at 10 uM after 90 mins by microbeta scintillation counting method relative to control; assay type: cell-based; outline: as §1
Sodium-dependent noradrenaline transporter, sequence (P23975 whole entry): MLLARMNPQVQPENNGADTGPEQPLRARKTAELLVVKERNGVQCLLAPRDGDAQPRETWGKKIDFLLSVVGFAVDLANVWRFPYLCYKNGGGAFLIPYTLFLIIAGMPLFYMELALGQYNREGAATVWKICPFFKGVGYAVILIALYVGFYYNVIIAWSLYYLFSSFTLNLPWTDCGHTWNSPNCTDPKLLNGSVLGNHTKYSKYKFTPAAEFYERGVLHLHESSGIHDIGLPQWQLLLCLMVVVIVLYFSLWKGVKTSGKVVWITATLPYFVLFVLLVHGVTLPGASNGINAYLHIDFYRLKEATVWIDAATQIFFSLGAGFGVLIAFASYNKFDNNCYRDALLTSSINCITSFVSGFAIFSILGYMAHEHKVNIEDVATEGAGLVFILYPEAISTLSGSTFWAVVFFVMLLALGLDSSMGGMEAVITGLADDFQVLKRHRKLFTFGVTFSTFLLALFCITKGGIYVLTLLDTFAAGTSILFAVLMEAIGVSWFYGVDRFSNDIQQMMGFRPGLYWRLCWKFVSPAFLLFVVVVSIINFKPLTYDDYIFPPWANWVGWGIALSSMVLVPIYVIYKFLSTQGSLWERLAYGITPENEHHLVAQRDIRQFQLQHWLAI

[8] = Selectivity index, ratio of Ki for rat brain GABAA receptor to Ki for human recombinant sigma1 receptor; outline: as §2
Homo sapiens [9] = organism: Homo sapiens; assay: Selectivity index, ratio of Ki for human recombinant dopamine D2 receptor to Ki for human recombinant sigma1 receptor; outline: as §2
Homo sapiens [10] = organism: Homo sapiens; assay: Selectivity index, ratio of Ki for human recombinant adrenergic Alpha2B receptor to Ki for human recombinant sigma1 receptor; outline: as §2
Homo sapiens [11] = organism: Homo sapiens; assay: Selectivity index, ratio of Ki for human recombinant 5-HT1A to Ki for human recombinant sigma1 receptor
Homo sapiens [12] = organism: Homo sapiens; assay: Selectivity index, ratio of Ki for human recombinant 5-HT3 receptor to Ki for human recombinant sigma1 receptor
Homo sapiens [13] = organism: Homo sapiens; assay: Selectivity index, ratio of Ki for human recombinant adrenergic Alpha2C receptor to Ki for human recombinant sigma1 receptor; outline: as §2
Homo sapiens [14] = organism: Homo sapiens; assay: Selectivity index, ratio of Ki for human recombinant adrenergic Alpha1D receptor to human recombinant sigma1 receptor; outline: as §2
Homo sapiens [15] = organism: Homo sapiens; assay: Selectivity index, ratio of Ki for human recombinant adrenergic Beta3 receptor to Ki for human recombinant sigma1 receptor; outline: as §2
Homo sapiens [16] = organism: Homo sapiens; assay: Selectivity index, ratio of Ki for human recombinant NET receptor to Ki for human recombinant sigma1 receptor; outline: as §2
661W [17] = assay: Cytoprotective activity in mouse 661W cells assessed as reduction in tBHP-induced ROS level at 30 uM after 2 hrs by […] fluorescent microscopic analysis; assay type: functional, cell-based
Outline: (§3)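 661W cells seeded on coverslips for 18 h, then exposed 2 h to 55 μM tBHP with or without test agent or (+)-pentazocine. ROS are detected with CellROX green dye by epifluorescence, with DAPI marking nuclei. Fluorescence intensity is quantified as mean ± SD from three independent experiments, each run in duplicate.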

Homo sapiens [18] = organism: Homo sapiens; assay: Selectivity index, ratio of Ki for human recombinant 5-HT7A receptor to Ki for human recombinant sigma1 receptor
Homo sapiens [19] = organism: Homo sapiens; assay: Selectivity index, ratio of Ki for human recombinant dopamine D3 receptor to Ki for human recombinant sigma1 receptor; outline: as §2
Homo sapiens [20] = organism: Homo sapiens; assay: Selectivity index, ratio of Ki for human recombinant Muscarinic acetylcholine M4 receptor to Ki for human recombinant sigma1 receptor; outline: as §2
Homo sapiens [21] = organism: Homo sapiens; assay: Selectivity index, ratio of Ki for human recombinant 5-HT2C receptor to Ki for human recombinant sigma1 receptor
Homo sapiens [22] = organism: Homo sapiens; assay: Selectivity index, ratio of Ki for human recombinant dopamine D1 receptor to Ki for human recombinant sigma1 receptor; outline: as §2
Homo sapiens [23] = organism: Homo sapiens; assay: Selectivity index, ratio of Ki for human recombinant histamine H1 receptor to Ki for human recombinant sigma1 receptor; outline: as §2
[24] = Selectivity index, ratio of Ki for rat brain BZP receptor to Ki for human recombinant sigma1 receptor; outline: as §2
Homo sapiens [25] = organism: Homo sapiens; assay: Selectivity index, ratio of Ki for human recombinant 5-HT2B receptor to Ki for human recombinant sigma1 receptor
661W [26] = assay: Cytoprotective activity in mouse 661W cells assessed as inhibition of t-BHP induced oxidative stress by measuring in cell viability at 30 uM in presence of 10 uM of […] preincubated for 30 mins followed by compound addition and measured after 24 hrs by MTT assay; assay type: functional, cell-based
Outline: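 Same 661W oxidative-stress setup: 55 μM tBHP for 24 h with test agent at 30 μM, plus the σ1 antagonist BD1063 at 10 μM. Viability is read by MTT.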

661W [27] = assay: Cytoprotective activity in mouse 661W cells assessed as inhibition of t-BHP induced oxidative stress by measuring cell viability at 200 uM after 24 hrs by MTT assay (reference value: >50%); assay type: functional, cell-based
Homo sapiens [28] = organism: Homo sapiens; assay: Selectivity index, ratio of Ki for human recombinant sigma2 receptor to Ki for human recombinant sigma1 receptor; outline: as §2
Homo sapiens [29] = organism: Homo sapiens; assay: Selectivity index, ratio of Ki for human recombinant Muscarinic acetylcholine M1 receptor to Ki for human recombinant sigma1 receptor; outline: as §2
Homo sapiens [30] = organism: Homo sapiens; assay: Selectivity index, ratio of Ki for human recombinant DOR receptor to Ki for human recombinant sigma1 receptor; outline: as §2
Homo sapiens [31] = organism: Homo sapiens; assay: Selectivity index, ratio of Ki for human recombinant Muscarinic acetylcholine M3 receptor to Ki for human recombinant sigma1 receptor; outline: as §2
Homo sapiens [32] = organism: Homo sapiens; assay: Selectivity index, ratio of Ki for human recombinant Muscarinic acetylcholine M2 receptor to Ki for human recombinant sigma1 receptor; outline: as §2
Homo sapiens [33] = organism: Homo sapiens; assay: Selectivity index, ratio of Ki for human recombinant KOR receptor to Ki for human recombinant sigma1 receptor; outline: as §2
Homo sapiens [34] = organism: Homo sapiens; assay: Selectivity index, ratio of Ki for human recombinant adrenergic Beta2 receptor to Ki for human recombinant sigma1 receptor; outline: as §2
Homo sapiens [35] = organism: Homo sapiens; assay: Selectivity index, ratio of Ki for human recombinant histamine H4 receptor to Ki for human recombinant sigma1 receptor; outline: as §2
661W [36] = assay: Cytoprotective activity in mouse 661W cells assessed as reduction in tBHP-induced ROS level at 10 to 30 uM after 2 hrs by […] fluorescent microscopic analysis; assay type: functional, cell-based; outline: as §3
Homo sapiens [37] = organism: Homo sapiens; assay: Selectivity index, ratio of Ki for human recombinant histamine H2 receptor to Ki for human recombinant sigma1 receptor; outline: as §2
Homo sapiens [38] = organism: Homo sapiens; assay: Selectivity index, ratio of Ki for human recombinant Muscarinic acetylcholine M5 receptor to Ki for human recombinant sigma1 receptor; outline: as §2
[39] = Selectivity index, ratio of Ki for rat brain PBR receptor to Ki for human recombinant sigma1 receptor; outline: as §2
661W [40] = assay: Cytoprotective activity in mouse 661W cells assessed as inhibition of t-BHP induced oxidative stress by measuring increase in cell viability at 30 uM after 24 hrs by MTT assay (Rvb < 50%); assay type: functional

Compound: CC[C@H]1c2cc(C)ccc2OC[C@@]1(C)N (racemic)
- inhibition [1]: < 50%
- inhibition (Rattus norvegicus): < 50%
- inhibition [2]: < 50%

Compound: COc1cc(OC)c2c(c1)OC[C@@]1(C)NCC[C@@H]21 (racemic)
- Ratio Ki (Homo sapiens [3]): > 20
- Ratio Ki (Homo sapiens [4]): > 20
- Ratio Ki (Homo sapiens [5]): > 20
- Ratio Ki (Homo sapiens [6]): > 20
- inhibition [7]: < 50%
- Ratio Ki [8]: > 20
- Ratio Ki (Homo sapiens [9]): > 20
- Ratio Ki (Homo sapiens [10]): > 20
- Ratio Ki (Homo sapiens [11]): > 20
- Ratio Ki (Homo sapiens [12]): > 20
- Ratio Ki (Homo sapiens [13]): > 20
- Ratio Ki (Homo sapiens [14]): > 20
- Ratio Ki (Homo sapiens [15]): > 20
- Ratio Ki (Homo sapiens [16]): > 20
- inhibition (661W [17]): Active
- Ratio Ki (Homo sapiens [18]): > 20
- Ratio Ki (Homo sapiens [19]): > 20
- Ratio Ki (Homo sapiens [20]): > 20
- Ratio Ki (Homo sapiens [21]): > 20
- Ratio Ki (Homo sapiens [22]): > 20
- Ratio Ki (Homo sapiens [23]): > 20
- Ratio Ki [24]: > 20
- Ratio Ki (Homo sapiens [25]): > 5
- Activity (661W [26]): inactive
- Activity (661W [27]): inactive
- Ratio Ki (Homo sapiens [28]): > 200
- Ratio Ki (Homo sapiens [29]): > 20
- Ratio Ki (Homo sapiens [30]): > 20
- Ratio Ki (Homo sapiens [31]): > 20
- Ratio Ki (Homo sapiens [32]): > 20
- Ratio Ki (Homo sapiens [33]): > 20
- Ratio Ki (Homo sapiens [34]): > 20
- Ratio Ki (Homo sapiens [35]): > 20
- inhibition (661W [36]): Active
- Ratio Ki (Homo sapiens [37]): > 20
- Ratio Ki (Homo sapiens [38]): > 20
- Ratio Ki [39]: > 20
- Activity (661W [40]): >80%
